Results as given in ChEMBL document CHEMBL1287673, “Neo-tanshinlactone inspired synthesis, in vitro evaluation of novel substituted benzocoumarin derivatives as potent anti-breast cancer agents” (Bioorg Med Chem Lett, 2010).
The source made the active and inactive calls. The rule behind the calls is not given here.

Key:
[1] = test system: MCF7; assay: Anticancer activity against human MCF7 cells expressing estrogen receptor by MTT assay; format: functional, cell-based
[2] = test system: MCF7; assay: Induction of apoptosis in human MCF7 cells expressing estrogen receptor assessed as increase in caspase activity at 10 uM after 16 hrs; format: functional, cell-based
How it was run: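 1 × 10⁴ MCF-7 cells/well at 70–80% confluence grown 16 h, then 10 µM compound for 16 h. General (homogeneous) caspase activity read fluorometrically, excitation 465 nm, emission 520 nm; compared with negative control.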

[3] = test system: MCF7; assay: Induction of apoptosis in human MCF7 cells expressing estrogen receptor assessed as presence of apoptotic body at 10 uM after 18 hrs by Hoechst 33342 staining; format: functional, cell-based
How it was run: (§1)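 MCF-7 at 70–80% confluence given 10 µM compound for 18 h in complete growth medium, then Hoechst 33342 stained and imaged with a ×40 objective. Apoptotic nuclei scored by shape and intensity and normalized to control; tamoxifen positive control.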

[4] = test system: MCF7; assay: Cytotoxicity against human MCF7 cells expressing estrogen receptor assessed as loss of cell viability after 16 hrs by MTT assay; format: functional, cell-based
How it was run: (§2)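 1 × 10⁵ MCF-7 cells at 70–80% confluence exposed 16 h to increasing compound concentrations; growth inhibition read by MTT as percent (Total/Control); tamoxifen positive control; n = 9.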

[5] = Cytotoxicity activity against Sprague-Dawley rat osteoblast cells at 10 uM by MTT assay; format: cell-based
How it was run: (§3)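 Primary osteoblasts, 3 × 10³ cells/well, treated with 10 or 20 µM compound; viability and cell number read by MTT; n = 9.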

[6] = test system: MCF7; assay: Cytotoxicity against human MCF7 cells expressing estrogen receptor assessed as loss of cell viability at 20 uM after 16 hrs by MTT assay; format: functional, cell-based; how it was run: as §2
[7] = test system: MCF7; assay: Induction of apoptosis in human MCF7 cells expressing estrogen receptor assessed as cytoplasmic condensation at 10 uM after 18 hrs by Hoechst 33342 staining; format: functional, cell-based; how it was run: as §1
[8] = Cytotoxicity activity against Sprague-Dawley rat osteoblast cells at 20 uM by MTT assay; format: cell-based; how it was run: as §3
[9] = test system: MCF7; assay: Cell cycle arrest in human MCF7 cells expressing estrogen receptor assessed as accumulation at G1/G0 phase at 10 uM after 24 hrs using propidium iodide staining by flow cytometry; format: functional, cell-based
How it was run: (§4)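 MCF-7, 5 × 10⁵ cells/well at 70–80% confluence, serum-starved, then 10 µM compound for 24 h in phenol red-free medium. Cells fixed in 70% ethanol, rehydrated in PBS, and stained with PI (50 µg/ml) plus ribonuclease A (100 µg/ml). Flow cytometry gives % of cells in each cycle phase.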

[10] = test system: MCF7; assay: Induction of apoptosis in human MCF7 cells expressing estrogen receptor assessed as presence of nuclear fragmentation at 10 uM after 18 hrs by Hoechst 33342 staining; format: functional, cell-based; how it was run: as §1
[11] = test system: MCF7; assay: Induction of apoptosis in human MCF7 cells expressing estrogen receptor at 10 uM after 24 hrs using annexin-V FITC and propidium iodide staining by flow cytometry; format: functional, cell-based
How it was run: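 MCF-7 (5 × 10⁵ cells) at 70–80% confluence held 24 h in DMEM/10% FBS with or without 10 µM compound. Harvested, stained with Annexin-V-FITC and PI, and read by flow cytometry as % apoptotic (Annexin-positive/PI-negative) and necrotic (PI-positive) cells.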

[12] = test system: MCF7; assay: Cytotoxicity against human MCF7 cells expressing estrogen receptor assessed as loss of cell viability at 10 uM after 16 hrs by MTT assay; format: functional, cell-based; how it was run: as §2
[13] = test system: MCF7; assay: Cell cycle arrest in human MCF7 cells expressing estrogen receptor assessed as accumulation at G2 phase at 10 uM after 24 hrs using propidium iodide staining by flow cytometry; format: functional, cell-based; how it was run: as §4

Structure (SMILES)	IC50 [1] [µM]	other results
Cc1ccc(C(=O)/C=C/c2cc(C=O)c(O)c3ccc4c(C)cc(=O)oc4c23)cc1	> 100	–
CCCCCCCN/C=C1/C=C(C=O)c2c(ccc3c(C)cc(=O)oc23)C1=O	> 100	–
COc1ccc(C(=O)/C=C/c2cc(C=O)c(O)c3ccc4c(C)cc(=O)oc4c23)cc1	> 100	–
COc1ccc(C(=O)/C=C/C2=CC(=C/NC(C)(C)C)/C(=O)c3ccc4c(C)cc(=O)oc4c32)cc1	> 100	–
CCCN/C=C1/C=C(C=O)c2c(ccc3c(C)cc(=O)oc23)C1=O	7.9	Activity [2]: Active; Activity [3]: Active; Activity [4]: Dose-dependent effect; Activity [5]: Non-toxic; Activity [6]: Toxic; Activity [7]: Active; Activity [8]: Non-toxic; Activity [9]: Active; Activity [10]: Active
Cc1ccc(C(=O)/C=C/C2=CC(=C/NC(C)C)/C(=O)c3ccc4c(C)cc(=O)oc4c32)c(C)c1	35	–
CCN/C=C1C=C(/C=C/C(=O)c2ccc(OC)cc2)c2c(ccc3c(C)cc(=O)oc23)C/1=O	30	–
Cc1cc(=O)oc2c3c(ccc12)C(=O)/C(=C\NC(C)C)C=C3C=O	130	–
Cc1cc(=O)oc2c3c(ccc12)C(=O)/C(=C\NC(C)C)C=C3/C=C/C(=O)c1ccccc1	> 100	–
CCCCN/C=C1C=C(/C=C/C(=O)c2ccc(O)cc2)c2c(ccc3c(C)cc(=O)oc23)C/1=O	40	–
Cc1cc(=O)oc2c1ccc1c(O)cccc12	> 100	–
CC/C(=C(\c1ccccc1)c1ccc(OCCN(C)C)cc1)c1ccccc1 [TAMOXIFEN]	11.8	–
CCCCN/C=C1C=C(/C=C/C(=O)c2ccc(OC)cc2)c2c(ccc3c(C)cc(=O)oc23)C/1=O	92	–
Cc1cc(=O)oc2c1ccc1c(O)c(C=O)cc(/C=C/C(=O)c3ccccc3)c12	> 100	–
CCN/C=C1C=C(/C=C/C(=O)c2ccc(O)cc2)c2c(ccc3c(C)cc(=O)oc23)C/1=O	85	–
CCCCN/C=C1C=C(/C=C/C(=O)c2ccc(C)cc2C)c2c(ccc3c(C)cc(=O)oc23)C/1=O	> 100	–
Cc1cc(=O)oc2c3c(ccc12)C(=O)/C(=C\NC(C)(C)C)C=C3/C=C/C(=O)c1ccc(O)cc1	> 100	–
Cc1cc(=O)oc2c3c(ccc12)C(=O)/C(=C\NC(C)(C)C)C=C3C=O	20	–

Structure (SMILES)	IC50 [1] [µM]	other results
Cc1cc(=O)oc2c3c(ccc12)C(=O)/C(=C\NC(C)(C)C)C=C3/C=C/C(=O)c1ccccc1	92	–
Cc1ccc(C(=O)/C=C/C2=CC(=C/NC(C)(C)C)/C(=O)c3ccc4c(C)cc(=O)oc4c32)cc1	97	–
CCCCN/C=C1C=C(/C=C/C(=O)c2ccc(C)cc2)c2c(ccc3c(C)cc(=O)oc23)C/1=O	> 100	–
Cc1cc(=O)oc2c1ccc1c(O)c(C=O)cc(C=O)c12	> 100	–
Cc1ccc(C(=O)/C=C/c2cc(C=O)c(O)c3ccc4c(C)cc(=O)oc4c23)c(C)c1	> 100	–
Cc1ccc(C(=O)/C=C/C2=CC(=C/NC(C)C)/C(=O)c3ccc4c(C)cc(=O)oc4c32)cc1	21	–
COc1ccc(C(=O)/C=C/C2=CC(=C/NC(C)C)/C(=O)c3ccc4c(C)cc(=O)oc4c32)cc1	> 100	–
CCCCN/C=C1C=C(/C=C/C(=O)c2ccccc2)c2c(ccc3c(C)cc(=O)oc23)C/1=O	100	–
CN/C=C1/C=C(C=O)c2c(ccc3c(C)cc(=O)oc23)C1=O	3.8	Activity [2]: Active; Activity [3]: Active; Activity [11]: Active; Activity [4]: Dose-dependent effect; Activity [5]: Non-toxic; Activity [12]: Toxic; Activity [7]: Active; Activity [8]: Non-toxic; Activity [9]: Active; Activity [10]: Active
Cc1cc(=O)oc2c3c(ccc12)C(=O)/C(=C\NCCN1CCOCC1)C=C3C=O	> 100	–
CCN/C=C1C=C(/C=C/C(=O)c2ccccc2)c2c(ccc3c(C)cc(=O)oc23)C/1=O	87	–
CCN/C=C1C=C(/C=C/C(=O)c2ccc(C)cc2C)c2c(ccc3c(C)cc(=O)oc23)C/1=O	> 100	–
Cc1cc(=O)oc2c1ccc1c(O)c(C=O)cc(/C=C/C(=O)c3ccc(O)cc3)c12	> 100	–
CCCCN/C=C1/C=C(C=O)c2c(ccc3c(C)cc(=O)oc23)C1=O	6.5	Activity [2]: Active; Activity [3]: Active; Activity [4]: Dose-dependent effect; Activity [5]: Non-toxic; Activity [7]: Active; Activity [13]: Active; Activity [8]: Non-toxic; Activity [10]: Active
CCN/C=C1/C=C(C=O)c2c(ccc3c(C)cc(=O)oc23)C1=O	> 100	–
Cc1ccc(C(=O)/C=C/C2=CC(=C/NC(C)(C)C)/C(=O)c3ccc4c(C)cc(=O)oc4c32)c(C)c1	> 100	–
CCN/C=C1C=C(/C=C/C(=O)c2ccc(C)cc2)c2c(ccc3c(C)cc(=O)oc23)C/1=O	> 100	–
Cc1cc(=O)oc2c3c(ccc12)C(=O)/C(=C\NC(C)C)C=C3/C=C/C(=O)c1ccc(O)cc1	32	–
